Data taken from ChEMBL document CHEMBL5252537, “Usnic Acid Benzylidene Analogues as Potent Mechanistic Target of Rapamycin Inhibitors for the Control of Breast Malignancies” (J Nat Prod, 2017).
The source made the active and inactive calls. The calls are words filed in the database; no cut-off is given here.

What was measured:
SK-BR-3 [1] = test: Induction of autophagy in human SK-BR-3 cells assessed as autophagic vacuoles by microscopic analysis; format: functional, cell-based
Method in brief: (§1)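 Cells of each line treated with compound and examined by light microscopy for autophagic vacuoles, compared with control cells.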

MCF7 [2] = test: Inhibition of colony formation in human MCF7 cells assessed as reduction in colony diameter at 0.6 uM incubated for 8 days by inverted phase contrast microscopic analysis (reference value: 50 micrometer); format: functional; conditions: time 8 day
Method in brief: (§2)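 Soft agar assay: 5 × 10^3 MCF-7 cells per well in a cell/agar matrix layered over a base agar layer. Overlaid with 10% serum medium containing 0.2 or 0.6 μM compound, or DMSO. Colonies photographed under inverted phase-contrast microscopy after 8 days. Matrix then solubilized, MTT added (4 h, 37 °C), detergent added, A570 read. Growth normalized to DMSO.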

MDA-MB-231 [3] = test: Antimigratory activity in human MDA-MB-231 cells assessed as inhibition of cell migration after 23 hrs by scratch wound healing assay; format: functional, cell-based
Method in brief: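 Cells seeded at 1 × 10^5/well and grown to a confluent monolayer, then scratched with a 200 μL pipet tip. Held 5 h in serum-free medium, then given medium with HGF (100 ng/mL) plus compound or DMSO. Norstictic acid (15 μM) was the positive control. Wound width photographed at 0 h and followed up to 24 h; cells MeOH-fixed. Percent migration from wound thickness versus DMSO wells; IC50 calculated.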

T47D = test: Induction of autophagy in human T47D cells assessed as autophagic vacuoles by microscopic analysis; format: functional, cell-based; method in brief: as §1
MCF7 [4] = test: Inhibition of colony formation in human MCF7 cells assessed as reduction in colony diameter at 0.2 uM incubated for 8 days by inverted phase contrast microscopic analysis (reference value: 50 micrometer); format: functional; conditions: time 8 day; method in brief: as §2
MDA-MB-231 [5] = test: Induction of autophagy in human MDA-MB-231 cells assessed as autophagic vacuoles by microscopic analysis; format: functional, cell-based; method in brief: as §1
MDA-MB-231 [6] = test: Induction of autophagy in human MDA-MB-231 cells assessed as increase in LC3 level at 0.4 to 0.8 uM by Western blotting analysis; format: functional, cell-based; conditions: dose 0.4-0.8 µM
Method in brief: (§3)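 Cells seeded at 5 × 10^5 per 100 mm dish and allowed to attach overnight. Treated with compound or DMSO for 72 h (HGF 100 ng/mL added for MDA-MB-231). Lysed in RIPA buffer with protease inhibitors. 30 μg protein run on SDS-PAGE, transferred to PVDF, blocked in 5% BSA/TBST. Primary antibodies overnight at 4 °C, HRP secondary antibodies, chemiluminescent detection.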

MDA-MB-231 [7] = test: Antitumor activity against human MDA-MB-231/GFP cells xenografted in athymic nude mouse assessed as inhibition of tumor growth at 10 mg/kg, ip administered for 3 weeks; design: scale not given: the % may be the effect or the level left
MCF7 [8] = test: Inhibition of colony formation in human MCF7 cells at 0.2 uM incubated for 8 days by inverted phase contrast microscopic analysis; format: functional; conditions: MCF7, 192 h, time 8 day; method in brief: as §2
[9] = Toxicity in athymic nude mouse xenografted with human MDA-MB-231/GFP cells at 10 mg/kg, ip measured after 34 days post inoculation; conditions: in vivo, 816 h
MDA-MB-231 [10] = test: Anti-invasive activity in human MDA-MB-231 cells after 24 hrs […]; format: functional, cell-based; conditions: MDA-MB-231, 24 h
[11] = target: Serine/threonine-protein kinase mTOR (Homo sapiens) (UniProt P42345); test: Inhibition of mTOR in human MDA-MB-231 cells assessed as reduction in p-S6K level at 0.25 to 0.5 uM by Western blot analysis; format: cell-based; conditions: dose 0.25-0.5 µM; method in brief: as §3
[12] = target: Serine/threonine-protein kinase mTOR (Homo sapiens) (UniProt P42345); test: Inhibition of mTOR in human MDA-MB-231 cells assessed as reduction in phosphorylated 4E-BP1 level at 0.25 to 0.5 uM by Western blot analysis; format: cell-based; conditions: dose 0.25-0.5 µM; method in brief: as §3
SK-BR-3 [13] = test: Antiproliferative activity against human SK-BR-3 cells incubated for 72 hrs by MTT assay; format: functional, cell-based; conditions: SK-BR-3, 72 h
Method in brief: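 Cells seeded at 5 × 10^3/well and allowed to attach overnight, then washed with PBS. Compound diluted from 10 mM DMSO stock into medium (100 ng/mL HGF added for c-Met-expressing cells), in triplicate, 72 h at 37 °C. MTT added for 4 h, formazan dissolved in DMSO, absorbance read at 570 nm. Cell numbers taken from a standard curve; IC50 calculated.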

MDA-MB-231 [14] = test: Induction of autophagy in human MDA-MB-231 cells assessed as increase in beclin-1 level at 0.4 to 0.8 uM by Western blotting analysis; format: functional, cell-based; conditions: dose 0.4-0.8 µM; method in brief: as §3
BT-474 = test: Induction of autophagy in human BT-474 cells assessed as autophagic vacuoles by microscopic analysis; format: functional, cell-based; method in brief: as §1
[15] = Toxicity in athymic nude mouse xenografted with human MCF7 cells at 10 mg/kg, ip measured after 75 days post inoculation; conditions: in vivo, 1800 h

IC50 (MDA-MB-231 [3]; MDA-MB-231, 23 h): 510 nM | IC50 (MDA-MB-231 [10]): 420 nM | inhibition [11]: Active | inhibition [12]: Active | IC50 (SK-BR-3 [13]): 400 nM
SMILES: CC(=O)C1=C(O)C=C2Oc3c(C(=O)/C=C/c4ccc(OC(F)(F)F)cc4)c(O)c(C)c(O)c3[C@]2(C)C1=O
Activity (SK-BR-3 [1]): Active | Activity (MCF7 [2]): 122 um | Activity (MDA-MB-231 [3]): Dose-Dependent Effect | Activity (T47D): Active | Activity (MCF7 [4]): 370 um | Activity (MDA-MB-231 [5]): Active | Activity (MDA-MB-231 [6]): Active | Activity (MDA-MB-231 [7]): 62.3% | inhibition at 0.2 µM (MCF7 [8]): 22.9% | Activity [9]: Non-Toxic | Activity (MDA-MB-231 [14]): Active | Activity (BT-474): Active | Activity [15]: Non-Toxic
